The subject of one data set is WRL68. Briefly: Inhibition of H2O2-induced cell death in human WRL68 cells after 3 hrs by MTT assay. The note with it: WRL68, 3 h. The data set is classed as functional, cell-based. A digest of the protocol: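 WRL-68 cells (ATCC) were grown in DMEM with 10% fetal calf serum at 37 °C and 5% CO2, seeded at 2.5 × 10⁴ cells/well and left overnight. They were then exposed to 0.3 mM H2O2 alone or with 0.02–10 µM compound for 3 h, then 0.5% MTT for 3 h. Formazan was dissolved in acidic isopropanol and read at 550 nm. Runs used ≥6 parallels and were repeated 3 times. IC50 is the concentration (µM) halving H2O2-induced death.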

Data set [1] is described as follows: Antioxidant activity assessed as hydroxyl radical scavenging activity by fenton reaction. The data set is classed as functional. A digest of the protocol:
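Fenton-type hydroxyl radical generation in 2.5 mL of 20 mM potassium phosphate pH 6.8 with 0.1 mM benzoic acid, 0.1 mM H2O2 and 20 µM Fe2+-EDTA. Hydroxybenzoic acid formation followed by fluorescence (ex 305 nm, em 407 nm). IC50 is the concentration (µM) halving the rate of benzoic acid hydroxylation.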

Data set [2] addresses Poly [ADP-ribose] polymerase 1 (Rattus norvegicus, UniProt P27008). Nature of the data set: (§1) Inhibition of rat liver PARP1 by scintillation counting.
Data set [3] addresses Poly [ADP-ribose] polymerase 1 (Rattus norvegicus) (UniProt P27008). Described as §1.
Data set [4] can be described thus: Toxicity in ip dosed C57BL/6 mouse assessed as mortality measured every 24 hrs for 14 days. The data set is classed as organism-based. As to conditions: in vivo. The essentials: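 C57BL/6 mice, groups of eight, given a single intraperitoneal injection of […]. Animals were watched for respiratory, digestive and neurological changes. Deaths were counted every 24 h for 14 days. Animals were kept under standard conditions with tap water and chow ad libitum.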

The test system of data set [5] is Rattus norvegicus. Nature of the data set: Metabolic stability in Wistar rat assessed as nitroxide metabolite level in urine at 8 mg/kg, ip after 4 hrs by EPR spectroscopy. The data set is classed as ADME, organism-based. Further details: dose 8 mg/kg, route intraperitoneal. As to conditions: in vivo. The essentials: (§2)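 Male Wistar rats (290–350 g, n = 3/group) were housed singly in metabolic cages and given a single ip dose of the HCl salt dissolved in 1.0 mL 0.9% NaCl. Urine was collected before dosing and from injection to 4 h. Untreated urine was measured by X-band EPR in 50 µL glass capillaries to give the radical concentration.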

In data set [6] the test system is Rattus norvegicus. Nature of the data set: Metabolic stability in Wistar rat assessed as nitroxide metabolite level in urine at 8 mg/kg, ip after 4 hrs by EPR spectroscopy in presence of PbO2. The data set is classed as ADME, organism-based. Further details: dose 8 mg/kg, route intraperitoneal. As to conditions: in vivo. The essentials: (§3)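 Male Wistar rats (290–350 g, n = 3/group) were housed singly in metabolic cages and given a single ip dose of the HCl salt in 1.0 mL 0.9% NaCl. For urine collected from 0 to 4 h, 50 mg PbO2 was added per 1 mL, vortexed 1 min and left 10 min. This oxidizes hydroxylamine to nitroxide. A 50 µL portion of supernatant was then measured by X-band EPR.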

Data set [7] relates to Rattus norvegicus. Nature of the data set: Metabolic stability in Wistar rat assessed as 2-(1-oxyl-2,2,6,6-tetramethyl-1,2,3,6-tetrahydropyridin-4-yl)-1H-benzimidazol-4-carboxylic acid amide radical level in urine at 8 mg/kg, ip after 4 hrs by EPR spectroscopy. The data set is classed as ADME, organism-based. The arrangement: dose 8 mg/kg, route intraperitoneal. The note with it: in vivo. A digest of the protocol:
as §2

Data set [8] concerns Rattus norvegicus. Briefly: Metabolic stability in Wistar rat assessed as 2-(1-oxyl-2,2,6,6-tetramethyl-1,2,3,6-tetrahydropyridin-4-yl)-1H-benzimidazol-4-carboxylic acid amide radical level in urine at 8 mg/kg, ip after 4 hrs by EPR spectroscopy in presence of PbO2. The data set is classed as ADME, organism-based. The arrangement: dose 8 mg/kg, route intraperitoneal. As to conditions: in vivo. A digest of the protocol: as §3

Active and inactive are the calls of the source. The rule behind the calls is not given here.

The values that follow come from ChEMBL document CHEMBL1152791, “New poly(ADP-ribose) polymerase-1 inhibitors with antioxidant activity based on 4-carboxamidobenzimidazole-2-ylpyrroline and -tetrahydropyridine nitroxides and their precursors” (J Med Chem, 2009).

Chain of Poly [ADP-ribose] polymerase 1 (P27008 whole entry): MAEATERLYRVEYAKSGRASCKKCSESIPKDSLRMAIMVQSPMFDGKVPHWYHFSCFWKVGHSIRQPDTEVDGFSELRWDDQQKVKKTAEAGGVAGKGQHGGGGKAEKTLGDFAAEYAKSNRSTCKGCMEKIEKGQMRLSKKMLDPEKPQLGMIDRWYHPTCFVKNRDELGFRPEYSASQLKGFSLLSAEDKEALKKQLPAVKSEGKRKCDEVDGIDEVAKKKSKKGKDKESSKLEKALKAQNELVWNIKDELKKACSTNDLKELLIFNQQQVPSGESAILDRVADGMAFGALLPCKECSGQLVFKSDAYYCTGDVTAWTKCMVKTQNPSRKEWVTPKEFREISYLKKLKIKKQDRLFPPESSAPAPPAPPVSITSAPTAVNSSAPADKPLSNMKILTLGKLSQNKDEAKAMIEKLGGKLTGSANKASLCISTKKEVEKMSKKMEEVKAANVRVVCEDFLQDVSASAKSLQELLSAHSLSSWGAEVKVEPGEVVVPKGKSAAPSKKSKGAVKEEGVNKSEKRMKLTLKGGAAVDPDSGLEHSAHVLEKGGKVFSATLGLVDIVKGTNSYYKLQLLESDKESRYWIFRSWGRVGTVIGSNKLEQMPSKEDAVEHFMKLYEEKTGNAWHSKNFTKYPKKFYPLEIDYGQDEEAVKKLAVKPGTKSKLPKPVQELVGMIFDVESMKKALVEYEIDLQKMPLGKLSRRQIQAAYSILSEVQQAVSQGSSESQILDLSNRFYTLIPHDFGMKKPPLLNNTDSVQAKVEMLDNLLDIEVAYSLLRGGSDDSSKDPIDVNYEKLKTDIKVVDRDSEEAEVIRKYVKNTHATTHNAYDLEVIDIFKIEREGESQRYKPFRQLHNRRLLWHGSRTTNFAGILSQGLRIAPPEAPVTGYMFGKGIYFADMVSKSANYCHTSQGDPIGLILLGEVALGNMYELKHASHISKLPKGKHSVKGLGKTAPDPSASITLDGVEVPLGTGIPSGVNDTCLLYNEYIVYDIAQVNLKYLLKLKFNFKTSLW
Chain of Poly [ADP-ribose] polymerase 1 (Rattus norvegicus) (P27008 whole entry): as above

For `CC(=O)N1C(C)(C)C=C(c2nc3c(C(N)=O)cccc3[nH]2)C1(C)C`, the results for the IC50 (in the data set with WRL68; in data set [1]) were 3.15 µM and 81 µM, respectively.
For `COC(=O)[C@@H]1[C@@H](c2nc3c(C(N)=O)cccc3[nH]2)C(C)(C)N(O)C1(C)C`, in that order: 11.1 µM and 0.9 µM.
In the case of `CC1(C)C(c2ccccc2)=C(c2nc3c(C(N)=O)cccc3[nH]2)C(C)(C)N1O`, the IC50 in the data set with WRL68 worked out at 0.24 µM; in data set [2], 1.5 µM; in [1], 1.25 µM.
The matching figures for `CC1(C)C=C(c2ccc(-c3nc4c(C(N)=O)cccc4[nH]3)cc2)C(C)(C)N1O`: 0.033 µM, 0.078 µM and 7.2 µM.
The matching figures for `CC1(C)C=C(CSc2nc3c(C(N)=O)cccc3[nH]2)C(C)(C)N1`: 3.14 µM, 3 µM and 200 µM.
On to `CN1C(C)(C)C=C(c2nc3c(C(N)=O)cccc3[nH]2)C1(C)C`, for which the IC50 is 0.095 µM with WRL68 and 73 µM in data set [1].
With `CC1(C)NC(C)(C)C(c2cccc3c2oc2ccccc23)=C1c1nc2c(C(N)=O)cccc2[nH]1`, the IC50 with WRL68 was 0.324 µM; in data set [2], 1.8 µM; in data set [1], 5.3 µM.
For `CC1(C)C=C(CSc2nc3c(C(N)=O)cccc3[nH]2)C(C)(C)N1O`, in that order: 20.9 µM, 6 µM and 200 µM.
The matching figures for `CC1(C)C=C(Cn2cnc3c(C(N)=O)cccc32)C(C)(C)N1O`: 1.99 µM, 10 µM and 1.8 µM.
The matching figures for `CC1(C)C=C(COc2ccc(-c3nc4c(C(N)=O)cccc4[nH]3)cc2)C(C)(C)N1O`: 1.61 µM, 0.564 µM and 13.2 µM.
As for `CC1(C)NC(C)(C)C(c2nc3c(C(N)=O)cccc3[nH]2)=C1c1ccccc1`, the IC50 with WRL68 was 3.98 µM; in data set [1], 0.38 µM.
Take `COC(=O)[C@@H]1[C@@H](c2nc3c(C(N)=O)cccc3[nH]2)C(C)(C)NC1(C)C`: the IC50 is 0.33 µM in the data set on WRL68, 0.216 µM in data set [2] and 3.1 µM in [1].
On to `CC1(C)C=C(CSc2nc3c(C(N)=O)cccc3[nH]2)CC(C)(C)N1`, for which the IC50 with WRL68 was 5.57 µM; in data set [2], 4 µM; in data set [1] it was 350 µM.
For `CC1(C)C=C(COc2ccc(-c3nc4c(C(N)=O)cccc4[nH]3)cc2)C(C)(C)N1`, the IC50 with WRL68 came to 1.61 µM; in data set [1], 4.3 µM.
On to `CC1(C)C(c2nc3c(C(N)=O)cccc3[nH]2)=C(c2cccc3c2oc2ccccc23)C(C)(C)N1O`, for which the IC50 was 26.8 µM with WRL68, 1.8 µM in [2] and 5.3 µM in [1].
Consider `CC1(C)C=C(c2nc3cc(C(N)=O)ccc3[nH]2)CC(C)(C)N1`, for which, in data set [3], the outcome was inactive. Besides, in data set [1], the IC50 was 45 µM.
As to `CC(C)NC(=O)c1cccc2[nH]c(C3=CC(C)(C)N(O)C3(C)C)nc12`, the concentration for half-maximal inhibition (IC50) in the data set with WRL68 was 3.35 µM; in data set [2], 10 µM; in data set [1] it was 2.1 µM.
Turning to `CC1(C)C=C(c2nc3c(C(N)=O)cccc3[nH]2)C(C)(C)N1`, the half-inhibitory concentration (IC50) with WRL68 turned out to be 0.62 µM; in data set [1] it was 2.1 µM. In addition, the LD50 at 336 h in data set [4] was 620 mg/kg.
For the compound `CC1(C)C=C(c2nc3c(C(N)=O)cccc3[nH]2)CC(C)(C)N1O.Cl`, the Activity was 87 nM with Rattus norvegicus [5] and 116 nM in the data set with Rattus norvegicus [6].
Consider `CC1(C)C(c2cccc(C(F)(F)F)c2)=C(c2nc3c(C(N)=O)cccc3[nH]2)C(C)(C)N1O`, for which the IC50 with WRL68 amounted to 60.9 µM; in [2], 0.149 µM; in [1], 11.2 µM.
As to `CC1(C)C=C(c2nc3ccccc3[nH]2)CC(C)(C)N1`, the outcome in data set [3] was inactive. In addition, the IC50 in data set [1] is 5.5 µM.
For the compound `CC1(C)NC(C)(C)c2cc(-c3nc4c(C(N)=O)cccc4[nH]3)ncc21`, the IC50 is 0.08 µM with WRL68, 0.47 µM in [2] and 150 µM in data set [1].
`COc1cc(-c2nc3c(C(N)=O)cccc3[nH]2)ccc1OCC1=CC(C)(C)NC1(C)C`: the IC50 came out at 0.101 µM with WRL68 and 3.8 µM in data set [1].
The matching figures for `CON1C(C)(C)C=C(c2nc3c(C(N)=O)cccc3[nH]2)C1(C)C`: 0.0094 µM and 113 µM.
The matching figures for `CC1(C)NC(C)(C)C(c2nc3c(C(N)=O)cccc3[nH]2)=C1c1cccc(C(F)(F)F)c1`: 32 µM and 13.4 µM.
For `CC1(C)NC(C)(C)C(c2nc3c(C(N)=O)cccc3[nH]2)=C1Br`, in that order: 3.51 µM and 3.4 µM.
For the compound `CC(C)NC(=O)c1cccc2[nH]c(C3=CC(C)(C)NC3(C)C)nc12`, the IC50 in the data set on WRL68 is 56.7 µM; in data set [2], 10 µM; in data set [1] it was 2.3 µM.
For `CC1(C)NC(C)(C)c2cc(-c3nc4c(C(N)=O)cccc4[nH]3)ccc21`, the concentration for half-maximal inhibition (IC50) came to 0.19 µM in the data set on WRL68, 0.45 µM in [2] and 140 µM in data set [1].
For `CC1(C)C=C(CSc2nc3c(C(N)=O)cccc3[nH]2)CC(C)(C)N1O`, in that order: 12.7 µM, 5 µM and 180 µM.
For `CC1(C)c2cc(-c3nc4c(C(N)=O)cccc4[nH]3)sc2C(C)(C)N1O`, in that order: 40 µM, 3.4 µM and 27 µM.
Consider `CC1(C)C=C(c2nc3c(C(N)=O)cccc3[nH]2)CC(C)(C)N1`, for which the results for the IC50 (in the data set with WRL68; in data set [1]) were 0.098 µM and 1.6 µM, respectively. For the same compound, the LD50 at 336 h in data set [4] turned out to be 740 mg/kg.
Regarding `CC1(C)C=C(c2nc3cc(C(N)=O)ccc3[nH]2)CC(C)(C)N1O`, the IC50 in the data set on WRL68 was 28.3 µM; in data set [1], 170 µM. In data set [3], the outcome was inactive.
`CC1(C)C=C(c2ccc(-c3nc4c(C(N)=O)cccc4[nH]3)cc2)C(C)(C)N1`: the values for the IC50 (with WRL68; in data set [1]) were 0.341 µM and 4.5 µM, respectively.
On to `CC1(C)C=C(c2nc3c(C(N)=O)cccc3[nH]2)CC(C)(C)N1O`, for which the IC50 in the data set on WRL68 is 15.6 µM; in data set [2] it was 0.026 µM; in [1] it was 9.6 µM. In addition, the Activity is 0.7 nM in the data set on Rattus norvegicus [7] and 1.7 nM in the data set with Rattus norvegicus [8].
As to `CC1(C)NC(C)(C)c2sc(-c3nc4c(C(N)=O)cccc4[nH]3)cc21`, the IC50 in the data set with WRL68 came to 6.92 µM; in data set [1], 10.5 µM.
Consider `COc1cc(-c2nc3c(C(N)=O)cccc3[nH]2)ccc1OCC1=CC(C)(C)N(O)C1(C)C`, for which the half-maximal inhibitory concentration (IC50) with WRL68 turned out to be 10.1 µM; in [2], 0.472 µM; in [1], 14.1 µM.
The matching figures for `CC1(C)C(Br)=C(c2nc3c(C(N)=O)cccc3[nH]2)C(C)(C)N1O`: 8.21 µM, 0.201 µM and 2.8 µM.

A word on the IC50: it is the point on the concentration scale where inhibition reaches its midpoint. For orientation: LD50 means the dose at which mortality reaches 50%.
